Measurements taken from ChEMBL document CHEMBL4513216, “Probing the Open Global Health Chemical Diversity Library for Multistage-Active Starting Points for Next-Generation Antimalarials” (ACS Infect Dis, 2020).

Test: Toxicity liver stage against HepG2, at 10uM
Format: cell-based
Parameters: test concentration 10 uM, cell line HepG2-A16-CD81EGFP
Conditions: human, HepG2-A16-CD81EGFP cells; read-out: INHIBITION
How it was run: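 Uninfected HepG2-A16-CD81EGFP cells, 3 × 10^3 per well, 1536-well, plated on prespotted compound at 10 μM final, parasite-free screening media added to match infected plates; puromycin 10 μM positive, DMSO 0.5% negative; run in parallel with 48 h PbLuc assay at 37 °C, 5% CO2; viability by CellTiter-Glo luminescence, normalized to controls.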

Row | Structure (SMILES) | cytotoxicity at 10 µM [%]
1 | Cc1cccc2c1nc(CCO)n2-c1ccc(N)nc1 | -1.32
2 | O=C(NCC1CCS(=O)(=O)C1)Nc1ccccn1 (centres undefined) | 1.54
3 | CN(C)C(=O)N1CC2(CCN(S(C)(=O)=O)CC2)c2ccccc21 | -121
4 | CC(=O)NCC(=O)N1CCC2(COCc3c(C)nc(N(C)C)nc32)C1 (centres undefined) | 1.41
5 | CCc1cnc(N2CCc3cc(C(=O)NC)c(N(C)C)nc3CC2)nc1 | -125
6 | CN1CC[C@]2(CN(Cc3cccs3)C[C@H]2c2ccccc2)C1=O | 9.82
7 | CN(C)c1ccnc(-c2ccnc3c2ccn3C)n1 | 20.2
8 | O=S(=O)(NCCCN1CC=CC1)c1cncc(Cl)c1 | -6.38
9 | CCCn1nc2c(cc1=O)CN(Cc1c(C)noc1C)CC2 | -5.03
10 | CS(=O)(=O)N1CCN(c2ccc3ccc(C(=O)NC4CC4)cn23)CC1 | -0.39
11 | Cc1noc(C)c1S(=O)(=O)NC(=O)COc1cccc(C(C)C)c1 | -10.7
12 | CNc1ccnc(N2C[C@@H](C)[C@](O)(C3CC3)C2)n1 | -13.1
13 | CC1CN(C)CCN1C(=O)c1cccn1Cc1cccs1 (centres undefined) | -14.1
14 | CCc1nnc(CNC(=O)CCCN2CCCCC2)s1 | -15.4
15 | Cc1ccnn1CC(=O)N(C)Cc1cnn(-c2ccccc2)c1 | 9
16 | Cc1nnc(NCc2cccnc2OCC(F)(F)F)c(C#N)c1C | -7.77
17 | COC1CCN(S(=O)(=O)N2CCC3(CCCNC3=O)C2)CC1 (centres undefined) | 1.1
18 | CC[C@@]1(O)CCN(c2ncc(Cl)cc2C(F)(F)F)C[C@H]1O | 11.6
19 | CC(C)C1CN(C(=O)c2cc(=O)[nH]c(=O)[nH]2)CCC(=O)N1CC1CC1 (centres undefined) | 1.08
20 | Cc1nc(CN(C)C2CCCN(c3cccnn3)C2)oc1C (centres undefined) | -12.4
21 | O=S(=O)(CC1CCCCC1)NCc1ccnc(O)c1 | 6.54
22 | CCc1c(C)nc2n(c1=O)CC(C(=O)Nc1nccs1)CS2 (centres undefined) | 1.83

Row | Structure (SMILES) | cytotoxicity at 10 µM [%]
23 | CCC[C@@H]1CN(C(=O)c2cc(-c3cccs3)n(C)n2)C[C@H]1N(C)C | -1.84
24 | Cc1ccc(-c2nc(C(=O)N(C)CC(=O)N(C)C)cs2)c(C)c1 | -10.1
25 | CCc1nnsc1C(=O)N(C)Cc1ccc(Br)o1 | -48.8
26 | Cc1cccc(-n2nc(CC(C)C)nc2CS(C)(=O)=O)c1 | 1.81
27 | Cc1nc(N2CCCC2)nc(N2CCC(O)(C(=O)O)CC2)c1C | -5.62
28 | COCCN1C[C@@H]2CN(Cc3cccc(F)c3)CCC[C@]2(C(=O)O)C1 | 0.928
29 | c1cnc2c(c1)cc([C@H]1CCCO1)n2CCN1CCOCC1 | -11.3
30 | CC(C)COC(C)C(=O)N1CCN(S(C)(=O)=O)CC1 (centres undefined) | -5.38
31 | CC1(C)COCCN1C(=O)Cc1csc(Cc2ccccn2)n1 | 3.31
32 | Cc1ccc(CN2C[C@@H]3CN(CC4CCOCC4)CCO[C@@H]3C2)s1 | -12.7
33 | Cc1ccc(CN2CCN(Cc3nccn3C)[C@H]3CS(=O)(=O)C[C@H]32)o1 | -3.65
34 | COc1ccccc1OCc1cc(C(=O)N2CC=CC2C(C)C)n[nH]1 (centres undefined) | -2.72
35 | CC[C@@]1(O)CCN(C(=O)CCNC(=O)c2ccc(F)cc2)C[C@H]1O | 0.0652
36 | CC(C)(C)c1nc(CN2CCCN(Cc3cccs3)CC2)no1 | 6
37 | COc1cc(CN(C)[C@@H]2COC[C@H]2c2ccc(F)cc2)cc(OC)c1 | 7.67
38 | CCN1CC(C(=O)N2CCC(Oc3ccccc3C)CC2)CC1=O (centres undefined) | -12.1
39 | CC(C)CCN1CN=C(NS(=O)(=O)c2ccc(F)cc2)NC1 | -3.03
40 | O=C(NCCc1ccccn1)C1CC(=O)N(CC(F)(F)F)C1 (centres undefined) | -25.2
41 | CS(=O)(=O)NC[C@H]1OC[C@H]2CN(CCc3ccccc3)CC[C@H]21 | -3.53
42 | NC(CC1CCCC1)c1ccc(Oc2ccccc2)cc1 (centres undefined) | 3.72
43 | CCn1ncnc1CN1CCC(CNC(=O)c2cccnc2O)C1 (centres undefined) | 7.06
44 | Cc1nc(C)n(CC(C)C(=O)N2CCC(N3CCC(O)CC3)CC2)n1 (centres undefined) | 1.43

Row | Structure (SMILES) | cytotoxicity at 10 µM [%]
45 | Cc1cc(C(=O)N2CCc3c(nc(-c4ccncc4)[nH]c3=O)C2)no1 | -1.28
46 | CC(C)N1C[C@@H](F)[C@@H](OCc2nc3ncccc3[nH]2)C1 | 5.47
47 | CN(C)CCOCC1CN(Cc2ccc(F)cc2)Cc2nnn(C)c21 (centres undefined) | 4.59
48 | CC(SCC(=O)N(C)CC(=O)NC1CC1)c1cc(F)ccc1F (centres undefined) | 8.13
49 | COc1cc(NC2CCS(=O)(=O)CC2)ncn1 | -3.71
50 | CCCn1ncc(CN2C[C@@H]3CCCN3C[C@H]2Cc2ccccc2)c1C | -16.3
51 | O=C(NC1CCC(C(=O)N2CCSCC2)CC1)N1CCC1 (centres undefined) | 12.7
52 | CCc1nccn1C1CCCN(C(=O)c2ccoc2C)C1 (centres undefined) | -28
53 | Cc1ccc(N2CC[C@H]3OCC[C@@]3(C(=O)NC(C)C)C2)nn1 | -11.7
54 | CC(NCc1cc(F)ccc1F)c1ccc(OCC(=O)NC2CC2)cc1 (centres undefined) | -13.2
55 | Cc1cnccc1-c1cnn(CCNC(=O)c2ccccn2)c1C1CC1 | 56.3
56 | O=C(CN1CCCC1Cn1cncn1)Nc1nncs1 (centres undefined) | 5.05
57 | COCc1ccccc1C(=O)NCC(c1c(F)cccc1F)N(C)C (centres undefined) | -9.75
58 | COc1ccc(-n2cccn2)cc1S(=O)(=O)N1C[C@H](C2CC2)[C@@H](N)C1 | 4.69
59 | Cc1ncnc2c1CCN(C(=O)c1cccnc1)CC2 | 8.36
60 | NS(=O)(=O)c1cnn(CCC(=O)N(Cc2ccccc2)C2CC2)c1 | 4.53
61 | Fc1ccc(-c2cnc(CNC3CCc4ncnn4C3)o2)cc1 (centres undefined) | -0.174
62 | CC(C)NC(=O)N1CCCCC1c1nnc2n1CCNC2 (centres undefined) | 14.3
63 | CN(C)C(=O)c1cc(S(=O)(=O)N2CCCC2Cn2ccnc2)cn1C (centres undefined) | 12.2
64 | O=C(O)Cc1nc2nccc(-c3ccc(F)cc3)n2n1 | -1.53
65 | CNC(=O)[C@@H]1[C@@H](c2ccccc2)CN2CCN(Cc3cc(C)no3)C[C@H]12 | 5.94
66 | Cc1cc(C)n(CC2(CNC(=O)C(c3ccccc3C)N(C)C)CC2)n1 (centres undefined) | 1.79

Row | Structure (SMILES) | cytotoxicity at 10 µM [%]
67 | Cn1c(CN2CCCC(N3CCCCCC3)C2)cc(=O)n(C)c1=O (centres undefined) | -1.85
68 | COc1ncc(-c2c(C#N)c(N)nc3c2CCc2[nH]ccc2-3)cn1 | 6.47
69 | CCc1n[nH]c(C2CN(CCc3cccs3)CCO2)n1 (centres undefined) | 3.83
70 | CC(C)C(C(=O)N(C)C)c1cccc(Cl)c1 (centres undefined) | 6.14
71 | O=C(Nc1ccccc1OCCc1ccccn1)N1CCOCC(O)C1 (centres undefined) | 4.25
72 | COCCCN1CC2(CCCN(c3ncnc4[nH]ccc34)C2)CCC1=O (centres undefined) | -4.67
73 | CC(O)C1CCN(C(=O)CCOc2ccccc2F)CC1 (centres undefined) | -5.63
74 | Cc1cccc(-n2cc3nc(N4CCC(C)CC4)[nH]cc-3c2=O)c1 | 0.738
75 | CCC(=O)NC(Cc1cc(N(C)C)nc(C2CC2)n1)c1ccccc1 (centres undefined) | 0.301
76 | Cn1c(C(F)(F)F)nn(CCNC(=O)NCc2ccccc2)c1=O | -27.3
77 | CCN(Cc1noc(C)n1)C(=O)C(c1ccccc1C)N(C)C (centres undefined) | 1.89
78 | Cc1nc(N2CCCC2C(=O)NCc2ccsc2)nc2ccccc12 (centres undefined) | 6.03
79 | Fc1ccccc1CC1CCN(Cc2nccs2)CC1 | -6.92
80 | O=C(O)c1cnc(-c2cccc3c2CCNC3)c(Cl)c1 | 8.97
81 | O=C(Cc1ccccc1)N1CC[C@H]2[C@@H]1CCC(=O)N2Cc1ccncc1 | 3.07
82 | Cc1cc(C)c(C(=O)NC2CCN(c3ncccc3C#N)CC2)c(=O)[nH]1 | 7.24
83 | NC(=O)C1(CCCc2ccccn2)CCCN(Cc2ccncc2)C1 (centres undefined) | -4.8
84 | CCC(CC)NC(=O)Cn1cc(C(N)=O)c(-c2ccccc2)n1 | -6.87
85 | Cc1cc(=O)n(CCNS(=O)(=O)c2cccc(C(F)(F)F)c2)cn1 | -6.98
86 | Cc1cccc(CN2CCc3onc(CN(C)C)c3C2)n1 | -4.62
87 | O=C(COc1cccc(Cl)c1)N1CCOCC(O)(CN2CCCC2)C1 (centres undefined) | -4.68
88 | O=C(c1ccc(NCc2ccco2)nc1)N1CCc2ccccc21 | -4.6

Row | Structure (SMILES) | cytotoxicity at 10 µM [%]
89 | CC[C@H](Cn1ncc2ccccc2c1=O)NC(=O)c1ccccn1 | -4.27
90 | c1ccc(CO[C@@H]2CN(Cc3nccs3)[C@@H]3COC[C@@H]32)nc1 | -104
91 | COCCn1ccnc1C1CCCN(C(=O)c2cc(F)cc(F)c2)C1 (centres undefined) | 8.86
92 | CCOc1ncccc1C(=O)NC1CCCN(c2ncccn2)C1 (centres undefined) | -23.5
93 | O=C(NCCc1ccncc1)c1cccc(S(=O)(=O)NC2CCOC2)c1 (centres undefined) | 4.93
94 | COCC(C)(CCO)NC(=O)Nc1c(F)cccc1Br (centres undefined) | 3.79
95 | CNc1ncccc1CN1CCN(c2cc(NC3CC3)nc(N)n2)CC1 | -6.58
96 | CCOc1ccc(CN2CCC(c3[nH]ncc3C)C2)cc1CO (centres undefined) | -2.38
97 | COC(=O)[C@H](C)NC(=O)CSCc1nc2sc(C(C)C)cc2c(=O)[nH]1 | 2.87
98 | CC(=O)N1C[C@H]2CC[C@@H](C1)N(S(=O)(=O)c1ccc(C#N)cc1Cl)C2 | 1.33
99 | Cc1ccc(NC2CCN(C(=O)CCc3ccncc3)CC2)nn1 | -9.43
100 | CC(=O)N1CCC(C)(c2nc(C)no2)CC1 | -1.55
101 | CCc1ccc(C(=O)N2CCCCC2Cn2cccn2)o1 (centres undefined) | -6.8
102 | O=C(c1cc(-c2ccco2)nc2c(Cl)cccc12)N1C[C@H]2CNC[C@H]2C1 | -4.23
103 | Cc1cc(C)n(CC(C)Nc2ncnc3c2CCNC3)n1 (centres undefined) | 3.37
104 | Cc1ncc(CNC(=O)c2nn(C)c3c2CS(=O)(=O)CC3)s1 | -2.44
105 | Cc1cc(CN(C)Cc2csc(-c3cccs3)n2)n[nH]1 | -4.14
106 | CCc1cnc(CN(C)C2CCN(c3sccc3C#N)C2=O)s1 (centres undefined) | 8.32
107 | CC1CN(C)CCN1C(=O)c1ccn(-c2cccc(Cl)c2)n1 (centres undefined) | -26.3
108 | Cc1ccc(C(=O)NCC(O)c2cccc(F)c2)c(=O)[nH]1 (centres undefined) | -2.83
109 | CC(C)c1nc(CN2CCC(CO)CC2)cs1 | -20.1
